Assay results published in ChEMBL document CHEMBL1649416, “Structure-based design of potent and selective 2-(quinazolin-2-yl)phenol inhibitors of checkpoint kinase 2” (J Med Chem, 2011).

Test: Metabolic stability in mouse microsomes assessed as decrease in parent compound level after 30 mins by LC/MS
Format: ADME, Microsome
Conditions: read-out: Activity
How it was run: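 Compounds were incubated with mouse liver microsomes supplemented with UDP-glucuronosyltransferase, covering primary and secondary metabolism. Turnover was expressed as % of parent metabolized at 30 min.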

Q: With `COc1cc2nc(-c3cc(F)ccc3O)nc(N[C@@H]3CNC[C@H]3C(C)(C)O)c2cc1OC` as the molecule, how does the metabolised at 0.5 h read?
A: The metabolised at 0.5 h was 23%.

Q: With `Oc1ccc(-c2cc[nH]n2)cc1-c1nc(N[C@H]2CCNC2)c2ccccc2n1` as the molecule, how does the metabolised at 0.5 h read?
A: Its metabolised at 0.5 h is 27%.

Q: With `Oc1ccc(F)cc1-c1nc(N[C@H]2CCNC2)c2ccccc2n1` as the molecule, how does the metabolised at 0.5 h read?
A: The metabolised at 0.5 h was 27%.

Q: Which metabolised at 0.5 h does the source give for `CC(C)(O)[C@@H]1CNC[C@H]1Nc1nc(-c2cc(-c3cc[nH]n3)ccc2O)nc2ccccc12` here?
A: The metabolised at 0.5 h was 22%.

Q: Which metabolised at 0.5 h does the source give for `COCCOc1ccc2c(N[C@H]3CCNC3)nc(-c3cc(F)ccc3O)nc2c1` here?
A: Its metabolised at 0.5 h is 25%.

Q: With `Oc1ccccc1-c1nc(N[C@H]2CCNC2)c2ccccc2n1` as the molecule, how does the metabolised at 0.5 h read?
A: Its metabolised at 0.5 h is 25%.
